Measured values as given in ChEMBL document CHEMBL1126179, “Synthesis and anti-HIV activity of isonucleosides” (J Med Chem, 1992).

How the values were obtained:
[1] = In vitro cytotoxicity against uninfected ATH-8 (human T-cell) cell line.; assay type: functional; conditions: read-out: CD50 (the source's name)
Summary of the method: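 Uninfected ATH-8 cells; the value is the dose that reduces viability by 50%. Concentrations tested up to […].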

[2] = In vitro effective dose which provides 50% protection of ATH-8 cells against the cytopathic effect of HIV; range 5-10 uM; assay type: functional; conditions: Homo sapiens, read-out: ED50 (the source's name)
[3] = In vitro effective dose which provides 50% protection of ATH-8 cells against the cytopathic effect of HIV; Range 5-10 uM; assay type: functional; conditions: Homo sapiens, read-out: ED50 (the source's name)
[4] = In vitro effective dose which provides 50% protection of ATH-8 cells against the cytopathic effect of HIV; range 10-50 uM; assay type: functional; conditions: Homo sapiens, read-out: ED50 (the source's name)
Summary of the method: (§1)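 ATH-8 cells infected with HIV-1 (HTLV-III_B strain) and read as the dose giving 50% protection against viral cytopathic effect. Reported as a range from ≥3 experiments, each including a standard such as AZT.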

[5] = system: Human immunodeficiency virus 1; assay: Concentration required to inhibit HIV replication by 50%; assay type: functional, organism-based
Summary of the method: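 Human PBM from a normal donor, isolated by Ficoll-Hypaque and stimulated with PHA (5 μg/mL) for 24 h in RPMI 1640/15% FBS/IL-2. Cells plated at 5 × 10⁵ per well and infected with 20 TCID₅₀ of AZT-resistant patient isolate HIV-1 ERS 205pre, with drug added. Incubated at 37 °C for 7 days; half the medium and drug replaced on day 4. Day-7 supernatant p24 gag measured by radioimmunoassay.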

[6] = In vitro effective dose which provides 50% protection of ATH-8 cells against the cytopathic effect of HIV; range 5-15 uM; assay type: functional; conditions: Homo sapiens, read-out: ED50 (the source's name); summary of the method: as §1
[7] = In vitro effective dose which provides 50% protection of ATH-8 cells against the cytopathic effect of HIV; assay type: functional; conditions: Homo sapiens, read-out: ED50 (the source's name); summary of the method: as §1

| Structure (SMILES) | IC50 [5] [µM] | EC50 [7] [µM] | CC50 [1] [µM] | further results |
| --- | --- | --- | --- | --- |
| Nc1ncnc2c1ncn2[C@H]1CC[C@@H](CO)O1 |  |  | > 200 | EC50 [2]: 5 µM |
| Nc1nc(O)c2ncn([C@H]3CC[C@@H](CO)O3)c2n1 |  |  | > 200 | EC50 [3]: 5 µM |
| Nc1nc(O)c2ncn([C@H]3CO[C@@H](CO)C3)c2n1 | 17.5 |  | > 500 | EC50 [4]: 10 µM |
| Nc1ccn([C@H]2CO[C@@H](CO)C2)c(=O)n1 |  | > 100 | > 100 |  |
| Cc1cn([C@H]2CO[C@@H](CO)C2)c(=O)[nH]c1=O |  | > 100 | > 100 |  |
| OC[C@H]1C[C@@H](n2cnc3c(O)ncnc32)CO1 |  | > 100 | > 100 |  |

Now from value to compound, other results behind:

| IC50 [5] [µM] | EC50 [7] [µM] | Structure (SMILES) | CC50 [1] [µM] | further results |
| --- | --- | --- | --- | --- |
| 8.2 |  | Nc1ncnc2c1ncn2[C@H]1CO[C@@H](CO)C1 | > 100 | EC50 [6]: 5 µM |
| 1.28 |  | O=c1[nH]cnc2c1ncn2[C@H]1CC[C@@H](CO)O1 [DIDANOSINE] |  |  |
